Measured values from ChEMBL document CHEMBL1121568, “A multifaceted approach to the study of the side-chain conformation in beta-lactamase-resistant penicillins” (J Med Chem, 1980).

Biological target: T1, Beta-lactamase OXA-9 (Klebsiella aerogenes) (UniProt P0A3M4)
T1 sequence (whole entry): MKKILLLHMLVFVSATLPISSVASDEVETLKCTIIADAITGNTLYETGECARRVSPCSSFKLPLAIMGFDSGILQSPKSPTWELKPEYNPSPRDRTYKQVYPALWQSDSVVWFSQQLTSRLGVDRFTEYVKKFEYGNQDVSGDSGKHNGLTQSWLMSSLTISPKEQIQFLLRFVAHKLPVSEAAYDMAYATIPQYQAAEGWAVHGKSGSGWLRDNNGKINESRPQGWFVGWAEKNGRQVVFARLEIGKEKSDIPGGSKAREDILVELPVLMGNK
Experiment: Inhibition of beta-lactamase of Enterobacter aerogenes relative to oxacillin sulfoxide(=1)
Procedure, shortened: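 Partially purified Enterobacter aerogenes β-lactamase at constant concentration in pH 8.5 phosphate buffer, 25 °C, hydrolysing cephalothin (2.6 × 10^-4 M). Inhibitors tested at 3.4 × 10^-7 to 8.5 × 10^-5 M. Initial hydrolysis rates with (v_i) and without (v) inhibitor followed by absorbance at 260 nm and estimated graphically. Ratio v/v_i expressed relative to a reference compound.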

Relative inhibition | Structure (SMILES)
370 | Cc1onc(-c2ccccc2Cl)c1C(=O)N[C@@H]1C(=O)N2[C@@H]1[S+]([O-])C(C)(C)[C@@H]2C(=O)O (stereo partly specified)
270 | COC(=O)[C@@H]1N2C(=O)[C@@H](NC(=O)c3c(-c4ccccc4Cl)noc3C)[C@H]2SC1(C)C
120 | COC(=O)[C@@H]1N2C(=O)[C@@H](NC(=O)c3c(-c4ccccc4)noc3C)[C@H]2SC1(C)C
2 | COC(=O)[C@@H]1N2C(=O)[C@@H](NC(=O)c3c(OC)cccc3OC)[C@H]2SC1(C)C
5000 | Cc1onc(-c2c(F)cccc2Cl)c1C(=O)N[C@@H]1C(=O)N2[C@@H]1SC(C)(C)[C@@H]2C(=O)O
5000 | Cc1onc(-c2ccccc2Cl)c1C(=O)N[C@@H]1C(=O)N2[C@@H]1SC(C)(C)[C@@H]2C(=O)O
5000 | Cc1onc(-c2c(Cl)cccc2Cl)c1C(=O)N[C@@H]1C(=O)N2[C@@H]1SC(C)(C)[C@@H]2C(=O)O
50 | COc1cccc(OC)c1C(=O)N[C@@H]1C(=O)N2[C@@H]1SC(C)(C)[C@@H]2C(=O)O
1 | Cc1onc(-c2ccccc2)c1C(=O)N[C@@H]1C(=O)N2[C@@H]1[S+]([O-])C(C)(C)[C@@H]2C(=O)O (stereo partly specified)
1500 | COC(=O)[C@@H]1N2C(=O)[C@@H](NC(=O)c3c(-c4c(Cl)cccc4Cl)noc3C)[C@H]2SC1(C)C

Structure (SMILES) | Relative inhibition
Cc1onc(-c2ccccc2)c1C(=O)N[C@@H]1C(=O)N2[C@@H]1SC(C)(C)[C@@H]2C(=O)O | 5000
